pIC50: −log10 of the molar value. The source made the active and inactive calls. The calls are words filed in the database; no cut-off is given here.
Assays:
[1] = Cytotoxicity against human JHU011 cells after 72 hrs by MTS assay; type: functional, cell-based; details: JHU011, 72 h
Procedure, shortened: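 Seeded at 2×10³ cells/well, left 24 h, then exposed to serial dilutions in medium (from DMSO stock; vehicle controls <0.1% DMSO v/v) for 72 h. MTS added, 3 h at 37 °C, 5% CO₂, absorbance 490 nm. Viability expressed relative to medium-only control; IC50 read from viability–concentration curves. Triplicate; cisplatin positive control.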

[2] = tested on: JHU011; assay: Induction of apoptosis in human JHU011 cells assessed as induction of PRAP cleavage after 24 hrs by Western blot analysis; type: functional, cell-based
Procedure, shortened: (§1)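 Cells exposed to increasing concentrations for 24 h, lysed in NP-40/Tris pH 7.5 buffer with protease inhibitors, NaF and orthovanadate. Equal protein run on SDS-PAGE, transferred to nitrocellulose. Probed overnight at 4 °C for uncleaved caspase 3 (pro-form) and uncleaved/cleaved PARP; HRP secondary 1 h at room temperature.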

[3] = target: T1, Mitogen-activated protein kinase; ERK1/ERK2 (Homo sapiens) (UniProt P27361+P28482); assay: Inhibition of ERK1/2 phosphorylation in human MDA1986 cells at 0.1 to 5 uM after 24 hrs by Western blot analysis; type: cell-based
T1 sequence (P27361 whole entry, looked up): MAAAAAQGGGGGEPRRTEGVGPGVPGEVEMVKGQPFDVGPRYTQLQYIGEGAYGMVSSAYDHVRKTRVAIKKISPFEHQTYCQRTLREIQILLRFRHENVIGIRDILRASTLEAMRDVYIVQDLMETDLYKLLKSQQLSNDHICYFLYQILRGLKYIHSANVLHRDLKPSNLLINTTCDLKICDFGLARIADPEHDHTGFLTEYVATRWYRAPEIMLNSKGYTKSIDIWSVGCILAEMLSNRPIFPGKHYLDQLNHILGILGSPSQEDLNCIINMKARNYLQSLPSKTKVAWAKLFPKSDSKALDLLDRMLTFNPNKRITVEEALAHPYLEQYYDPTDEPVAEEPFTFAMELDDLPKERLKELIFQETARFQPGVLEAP
T1 sequence (P28482 whole entry, looked up): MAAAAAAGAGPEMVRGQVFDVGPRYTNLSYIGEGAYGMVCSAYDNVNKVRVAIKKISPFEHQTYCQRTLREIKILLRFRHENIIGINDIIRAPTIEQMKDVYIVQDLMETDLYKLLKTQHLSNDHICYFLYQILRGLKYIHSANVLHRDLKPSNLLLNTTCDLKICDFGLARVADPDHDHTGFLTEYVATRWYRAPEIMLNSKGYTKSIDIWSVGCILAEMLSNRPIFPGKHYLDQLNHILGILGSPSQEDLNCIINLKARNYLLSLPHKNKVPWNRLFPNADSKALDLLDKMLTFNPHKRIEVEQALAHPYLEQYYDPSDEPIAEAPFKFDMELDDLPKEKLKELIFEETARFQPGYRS
Procedure, shortened: (§2)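 Increasing concentrations for 24 h. NP-40 lysates (with NaF and orthovanadate) cleared at 14,000 × g, equal protein separated by SDS-PAGE and blotted. Probed for phospho-Akt (Ser473), total Akt, phospho-ERK1/2 and total ERK; β-actin loading control. Primary antibody overnight at 4 °C, HRP secondary 1 h.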

[4] = tested on: JHU011; assay: Induction of apoptosis in human JHU011 cells assessed as mild increase in late apoptotic cells at 5 uM after 24 hrs by FITC-conjugated annexin V and propidium iodide staining-based flow cytometry; type: functional, cell-based
Procedure, shortened: (§3)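 Cells given 5.0 μM for 24 h, harvested, and co-stained at 1×10⁶ cells/mL with annexin V-FITC and PI. Annexin binding buffer added before flow cytometry. Annexin V only scored as early apoptosis, annexin V+PI as late apoptosis, PI only as necrosis. Triplicate; t-test.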

[5] = tested on: UM-SCC2; assay: Induction of apoptosis in human UM-SCC2 cells assessed as increase in late non-viable necrotic cells at 5 uM after 24 hrs by FITC-conjugated annexin V and propidium iodide staining-based flow cytometry; type: functional, cell-based; procedure, shortened: as §3
[6] = target: RAC-alpha serine/threonine-protein kinase (Homo sapiens) (UniProt P31749); assay: Inhibition of Akt in human MDA1986 cells assessed as decrease in total protein level at 0.1 to 5 uM after 24 hrs by Western blot analysis; type: cell-based; procedure, shortened: as §2
Sequence of RAC-alpha serine/threonine-protein kinase (Homo sapiens) (P31749 whole entry): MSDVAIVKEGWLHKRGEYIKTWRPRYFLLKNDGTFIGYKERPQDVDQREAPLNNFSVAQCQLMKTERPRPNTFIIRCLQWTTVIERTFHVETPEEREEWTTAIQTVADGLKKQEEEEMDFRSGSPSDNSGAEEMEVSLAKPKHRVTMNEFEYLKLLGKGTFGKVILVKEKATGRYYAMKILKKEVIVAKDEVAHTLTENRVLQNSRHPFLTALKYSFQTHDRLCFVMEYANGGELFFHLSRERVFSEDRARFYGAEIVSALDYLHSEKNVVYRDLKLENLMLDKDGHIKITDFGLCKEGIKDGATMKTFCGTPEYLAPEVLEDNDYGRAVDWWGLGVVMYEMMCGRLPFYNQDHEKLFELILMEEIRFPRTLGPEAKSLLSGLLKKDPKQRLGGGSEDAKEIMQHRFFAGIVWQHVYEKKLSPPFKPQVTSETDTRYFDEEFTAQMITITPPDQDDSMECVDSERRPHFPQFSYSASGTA

[7] = tested on: MDA1986; assay: Induction of apoptosis in human MDA1986 cells assessed as increase in non-viable necrotic cells at 5 uM after 24 hrs by FITC-conjugated annexin V and propidium iodide staining-based flow cytometry; type: functional, cell-based; procedure, shortened: as §3
[8] = Induction of apoptosis in human JHU011 cells assessed as early apoptotic cells at 5 uM after 24 hrs by FITC-conjugated annexin V and propidium iodide staining-based flow cytometry; type: functional; procedure, shortened: as §3
[9] = Induction of cell cycle arrest in human MDA1986 cells assessed as accumulation at G2/M phase at 3 uM after 24 hrs by flow cytometry; type: functional
Procedure, shortened: (§4)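 Treated 24 h with 3.0 μM or DMSO vehicle. Cells trypsinized; 1×10⁶ washed in 0.9% NaCl and fixed 30 min at room temperature in cold 70% ethanol/0.9% NaCl. Stained with PI (50 μg/mL in PBS) 30 min, then DNase-free RNase (1 mg/mL) 30 min. Phase distribution (sub-G0, G0/G1, S, G2/M) by flow cytometry.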

[10] = tested on: UM-SCC2; assay: Induction of apoptosis in human UM-SCC2 cells assessed as induction of PRAP cleavage after 24 hrs by Western blot analysis; type: functional, cell-based; procedure, shortened: as §1
[11] = tested on: JHU011; assay: Induction of apoptosis in human JHU011 cells assessed as increase in non-viable necrotic cells at 5 uM after 24 hrs by FITC-conjugated annexin V and propidium iodide staining-based flow cytometry; type: functional, cell-based; procedure, shortened: as §3
[12] = tested on: UM-SCC2; assay: Induction of apoptosis in human UM-SCC2 cells assessed as decrease in procaspase-3 level at 1 to 6 uM after 24 hrs by Western blot analysis; type: functional, cell-based; procedure, shortened: as §1
[13] = tested on: JHU011; assay: Induction of apoptosis in human JHU011 cells assessed as decrease in procaspase-3 level at 1 to 6 uM after 24 hrs by Western blot analysis; type: functional, cell-based; procedure, shortened: as §1
[14] = target: RAC-alpha serine/threonine-protein kinase (Homo sapiens) (UniProt P31749); assay: Inhibition of Akt phosphorylation in human JMAR cells after 24 hrs by Western blot analysis; type: cell-based; procedure, shortened: as §2
[15] = tested on: JMAR; assay: Induction of apoptosis in human JMAR cells assessed as induction of PRAP cleavage after 24 hrs by Western blot analysis; type: functional, cell-based; procedure, shortened: as §1
[16] = target: T1, Mitogen-activated protein kinase; ERK1/ERK2 (Homo sapiens); assay: Inhibition of ERK1/2 phosphorylation in human MDA1986 cells assessed as effect on total protein level at 0.1 to 5 uM after 24 hrs by Western blot analysis; type: cell-based; procedure, shortened: as §2
[17] = tested on: JMAR; assay: Induction of apoptosis in human JMAR cells assessed as increase in late apoptotic cells at 5 uM after 24 hrs by FITC-conjugated annexin V and propidium iodide staining-based flow cytometry; type: functional, cell-based; procedure, shortened: as §3
[18] = target: RAC-alpha serine/threonine-protein kinase (Homo sapiens) (UniProt P31749); assay: Inhibition of Akt in human JHU011 cells assessed as decrease in total protein level at 0.1 to 5 uM after 24 hrs by Western blot analysis; type: cell-based; procedure, shortened: as §2
[19] = Induction of cell cycle arrest in human JHU011 cells assessed as accumulation at G2/M phase at 3 uM after 24 hrs by flow cytometry; type: functional; procedure, shortened: as §4
[20] = tested on: JMAR; assay: Induction of apoptosis in human JMAR cells assessed as decrease in procaspase-3 level at 1 to 6 uM after 24 hrs by Western blot analysis; type: functional, cell-based; procedure, shortened: as §1
[21] = Induction of cell cycle arrest in human JMAR cells assessed as accumulation at G2/M phase at 3 uM after 24 hrs by flow cytometry; type: functional; procedure, shortened: as §4
[22] = tested on: UM-SCC2; assay: Induction of apoptosis in human UM-SCC2 cells assessed as increase in early apoptotic cells at 5 uM after 24 hrs by FITC-conjugated annexin V and propidium iodide staining-based flow cytometry; type: functional, cell-based; procedure, shortened: as §3
[23] = tested on: JMAR; assay: Induction of apoptosis in human JMAR cells assessed as increase in non-viable necrotic cells at 5 uM after 24 hrs by FITC-conjugated annexin V and propidium iodide staining-based flow cytometry; type: functional, cell-based; procedure, shortened: as §3
[24] = target: T1, Mitogen-activated protein kinase; ERK1/ERK2 (Homo sapiens); assay: Inhibition of ERK1/2 phosphorylation in human JHU011 cells assessed as effect on total protein level at 0.1 to 5 uM after 24 hrs by Western blot analysis; type: cell-based; procedure, shortened: as §2

- inhibition [3]: inactive
- inhibition [6]: Active
- inhibition [14]: Dose-dependent effect
- inhibition [16]: inactive
- inhibition [18]: Active
- inhibition [24]: inactive
Structure (SMILES): CC1=C(CO)C(=O)O[C@@H]([C@@H](C)[C@H]2CC[C@H]3[C@@H]4C[C@H]5O[C@]56[C@@H](O)C=CC(=O)[C@]6(C)[C@H]4CC[C@]23C)C1 [WITHAFERIN A]
- pIC50 [1]: 5.66
- Activity [2]: Dose-dependent effect
- Activity [4]: Active
- Activity [5]: Active
- Activity [7]: inactive
- Activity [8]: 14.8%
- Activity [9]: 49%
- Activity [10]: Dose-dependent effect
- Activity [11]: inactive
- Activity [12]: Active
- Activity [13]: Active
- Activity [15]: Dose-dependent effect
- Activity [17]: Active
- Activity [19]: 34%
- Activity [20]: Active
- Activity [21]: 42%
- Activity [22]: Active
- Activity [23]: Active

— ChEMBL document CHEMBL1221390, “Withaferin A, a cytotoxic steroid from Vassobia breviflora, induces apoptosis in human head and neck squamous cell carcinoma” (J Nat Prod, 2010)
